# Measurements pooled from the literature.
# Compare with care: the assays were run in different laboratories.
# Target: Activin receptor type-1B (ACVR1B, Homo sapiens, UniProt P36896)
# One construct used (P36896 24-505): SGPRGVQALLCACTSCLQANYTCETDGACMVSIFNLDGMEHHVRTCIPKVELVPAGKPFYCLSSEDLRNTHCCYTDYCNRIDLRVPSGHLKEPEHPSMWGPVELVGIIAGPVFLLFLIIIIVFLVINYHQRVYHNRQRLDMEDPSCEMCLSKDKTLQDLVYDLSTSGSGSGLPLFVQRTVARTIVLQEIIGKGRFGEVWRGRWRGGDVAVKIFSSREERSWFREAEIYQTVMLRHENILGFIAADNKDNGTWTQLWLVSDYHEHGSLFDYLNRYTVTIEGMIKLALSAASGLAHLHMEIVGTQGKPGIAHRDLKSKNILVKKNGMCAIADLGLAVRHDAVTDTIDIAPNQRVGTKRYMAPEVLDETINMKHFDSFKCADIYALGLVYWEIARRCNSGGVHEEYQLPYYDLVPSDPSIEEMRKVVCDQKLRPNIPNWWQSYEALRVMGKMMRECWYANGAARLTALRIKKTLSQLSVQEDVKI
Structure (SMILES),test,setting,measurement,value
CC(C)(C)c1cc(C=C(C#N)C#N)cc(Br)c1O,"enzyme activity, inhibitor",0.5 µM,remaining activity,108%
Nc1ncc(-c2nc(N3CCOCC3)nc(N3CCOCC3)n2)c(C(F)F)n1,"binding, competition with immobilised ligand",10 µM,remaining binding,94%
Cc1nn(C)cc1-c1nc2c(N3CCN(Cc4ccc(Cl)cc4)CC3)c(Cl)cnc2[nH]1,"binding, competition with immobilised ligand",1 µM,remaining binding,68%
Cn1cncc1[C@](O)(COc1ccc(C#N)cc1-c1ccc(OC(F)(F)F)cc1)c1ccc(C#N)cc1,"cell-free assay, competition with immobilised ligand",1 µM,remaining binding,87%
COc1cc(Nc2ncc(F)c(Nc3ccc4c(n3)NC(=O)C(C)(C)O4)n2)cc(OC)c1OC,"binding, competition with immobilised ligand",10 µM,inhibition,55%
Cn1cc(-c2cccc(N3CCc4c(sc5c4CC(C)(C)C5)C3=O)c2CO)cc(Nc2ccncn2)c1=O,"enzyme activity, inhibitor",1 µM,inhibition,-5%
COc1ncccc1-c1cnn2ccc(N3CCN(C(=O)OC(C)C)CC3)nc12,"binding, competition with immobilised ligand",1 µM,remaining binding,93%
C#Cc1n[nH]c2c(-c3cn([C@@H](C)c4ccccc4)c(=O)[nH]c3=O)cc(F)cc12,"enzyme activity, inhibitor",0.1 µM,inhibition,-3.3%
Cn1cc(-c2cc(F)cc(N3CCn4c(cc5c4CCCC5)C3=O)c2CO)cc(Nc2ccc(N3CCN(C4COC4)CC3)cn2)c1=O,"enzyme activity, inhibitor",0.1 µM,inhibition,-1%
C#Cc1n[nH]c2c(-c3cn([C@@H](C)c4ccccn4)c(=O)[nH]c3=O)cc(F)cc12,"enzyme activity, inhibitor",0.1 µM,inhibition,-3.4%
O=c1[nH]c2ccccc2n1C1CCN(Cc2ccc(-c3[nH]c4cc5ncnc5cc4nc3-c3ccccc3)cc2)CC1,cell-free assay,0.5 µM,remaining signal,111%
N#CC1(c2ccccn2)CCN(Cc2cc(C(=O)O)c(=O)n3ccccc23)CC1,"cell-free assay, competition with immobilised ligand",1 µM,remaining binding,94%
